From ChEMBL document CHEMBL2346559, “Optimization of benzoxazole-based inhibitors of Cryptosporidium parvum inosine 5'-monophosphate dehydrogenase” (J Med Chem, 2013)

Key:
[1] = target: T1, Inosine-5'-monophosphate dehydrogenase (Cryptosporidium parvum, UniProt Q8T6T2); experiment: Inhibition of Cryptosporidium parvum N-terminal His6-tagged IMPDH-mediated NADH production expressed in Escherichia coli BL21(DE3) preincubated for 5 mins prior to substrate addition by fluorescence assay
T1 sequence (Q8T6T2 whole entry): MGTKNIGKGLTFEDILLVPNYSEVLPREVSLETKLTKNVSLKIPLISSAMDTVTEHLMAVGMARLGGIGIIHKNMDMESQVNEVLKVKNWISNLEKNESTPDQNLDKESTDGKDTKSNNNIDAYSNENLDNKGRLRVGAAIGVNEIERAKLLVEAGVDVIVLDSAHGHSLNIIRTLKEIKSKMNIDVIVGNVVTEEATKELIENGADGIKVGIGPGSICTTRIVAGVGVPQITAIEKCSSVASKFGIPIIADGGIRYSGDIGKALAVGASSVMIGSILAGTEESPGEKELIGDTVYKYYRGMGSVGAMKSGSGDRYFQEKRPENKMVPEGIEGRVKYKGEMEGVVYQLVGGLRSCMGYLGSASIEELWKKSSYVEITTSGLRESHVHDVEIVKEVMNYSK

[2] = system: Toxoplasma gondii; experiment: Antiparasitic activity against wild-type Toxoplasma gondii expressing eukaryotic IMPDH; type: functional, organism-based
[3] = target: T1, Inosine-5'-monophosphate dehydrogenase; experiment: Inhibition of Cryptosporidium parvum N-terminal His6-tagged IMPDH-mediated NADH production expressed in Escherichia coli BL21(DE3) preincubated for 5 mins prior to substrate addition by fluorescence assay in presence of BSA
How it was run: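 Same CpIMPDH fluorescence assay (10 nM enzyme, 300 μM NAD, 150 μM IMP, pH 8.0 Tris buffer, 25 °C, 5 min inhibitor preincubation), run with 0.05% fatty-acid-free BSA added to gauge nonspecific protein binding. Quadruplicate points; IC50 averaged over three determinations.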

[4] = system: Toxoplasma gondii; experiment: Selectivity ratio of EC50 for wild-type Toxoplasma gondii to EC50 for Toxoplasma gondii expressing Cryptosporidium parvum IMPDH; type: functional
[5] = system: Toxoplasma gondii; experiment: Antiparasitic activity against transgenic Toxoplasma gondii expressing Cryptosporidium parvum IMPDH; type: functional, organism-based
How it was run: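 Engineered T. gondii strain that depends on CpIMPDH for guanine nucleotide synthesis, run alongside the wild-type RH strain, whose native eukaryotic IMPDH also gauges host-cell cytotoxicity. Antiparasitic EC50 is the average of three independent determinations unless otherwise stated, with some values from two determinations.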

[6] = target: Inosine-5'-monophosphate dehydrogenase 2 (Homo sapiens, UniProt P12268); experiment: Inhibition of human IMPDH2
[7] = system: Liver; experiment: Half life in mouse liver microsomes by LC/MS/MS analysis in presence of NADPH; type: ADME, Microsome
How it was run: (§1)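 Incubation with mouse liver microsomes at 37 °C, with and without NADPH. Percent of compound remaining measured at several time points; half-life from a fit to first-order decay.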

[8] = system: Liver; experiment: Half life in mouse liver microsomes by LC/MS/MS analysis; type: ADME, Microsome; how it was run: as §1
[9] = Cytotoxicity against human HeLa cells after 3 days by Alamar blue assay; type: cell-based; settings: read-out: LD50
How it was run: (§2)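 Tested in parallel against HeLa, HEK293, COS and CHO cells. Viability was read as metabolic activity by alamarBlue and expressed as LD50.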

[10] = Cytotoxicity against African green monkey COS cells after 3 days by Alamar blue assay; type: cell-based; settings: chlorocebus aethiops, read-out: LD50; how it was run: as §2
[11] = Cytotoxicity against human HEK293 cells after 3 days by Alamar blue assay; type: cell-based; settings: read-out: LD50; how it was run: as §2
[12] = Cytotoxicity against CHO cells after 3 days by Alamar blue assay; type: cell-based, Cricetulus griseus; settings: chinese hamster, read-out: LD50; how it was run: as §2

Row | Compound | IC50 [1] [nM] | EC50 [2] [nM] | IC50 [3] [nM] | Ratio EC50 [4] | EC50 [5] [nM] | IC50 [6] [nM] | t1/2 [7] [min] | t1/2 [8] [min] | CC50 at 72 h [9] [nM] | CC50 at 72 h [10] [nM] | CC50 at 72 h [11] [nM] | CC50 at 72 h [12] [nM]
1 | COc1cccc(O[C@@H](C)C(=O)Nc2ccc3oc(-c4ccncc4)nc3c2)c1OC | 50 | 21000 | 60 | 30 | 700 | > 5000 | – | – | – | – | – | –
2 | O=C(COc1ccc(Cl)cc1Cl)Nc1ccc2oc(-c3ccncc3)nc2c1 | > 5000 | – | – | – | – | > 5000 | – | – | – | – | – | –
3 | C[C@@H](C(=O)Nc1ccc2oc(-c3ccncc3)nc2c1)c1cccc(Cl)c1Cl | 60 | – | – | – | – | > 5000 | 25 | 130 | – | – | – | –
4 | C[C@H](Oc1cccc2ccccc12)C(=O)N(C)c1ccc2oc(-c3cncs3)nc2c1 | > 5000 | – | – | – | – | > 5000 | – | – | – | – | – | –
5 | CC(Oc1cccc2ccccc12)C(=O)Nc1ccc2oc(-c3ccncc3)nc2c1 (stereo not drawn) | 9 | 2400 | 14 | 34 | 200 | > 5000 | – | – | – | – | – | –
6 | CC(Oc1ccc(Cl)cc1)C(=O)Nc1ccc2oc(-c3ccncc3)nc2c1 (stereo not drawn) | 105 | – | 118 | – | – | > 5000 | – | – | – | – | – | –
7 | C[C@H](C(=O)Nc1ccc2oc(-c3ccncc3)nc2c1)c1ccccc1 | > 5000 | – | – | – | – | > 5000 | – | – | – | – | – | –
8 | CC(Oc1ccccc1)C(=O)Nc1ccc2oc(-c3ccncc3)nc2c1 (stereo not drawn) | 40 | 7000 | 50 | 2 | 4000 | > 5000 | – | – | – | – | – | –
9 | C[C@H](Oc1cccc(C(F)(F)F)c1Cl)C(=O)Nc1ccc2oc(-c3ccncc3)nc2c1 | 9 | – | 52 | – | 800 | > 5000 | – | – | – | – | – | –
10 | CC(C(=O)Nc1ccc2oc(-c3ccncc3)nc2c1)c1ccccc1 (stereo not drawn) | 120 | 5000 | 130 | – | 2500 | > 5000 | – | – | – | – | – | –
11 | CC(Oc1cccc(Cl)c1)C(=O)Nc1ccc2oc(-c3ccncc3)nc2c1 (stereo not drawn) | 20 | 1100 | 32 | 2 | 500 | > 5000 | – | – | – | – | – | –
12 | C[C@H](Oc1cccc(Cl)c1Cl)C(=O)Nc1ccc2nc(-c3cncs3)oc2c1 | 7 | – | 60 | – | – | > 5000 | – | – | – | – | – | –
13 | C[C@H](Oc1cccc(Cl)c1Cl)C(=O)Nc1ccc2oc(-c3ccncc3)nc2c1 | 1.2 | 5000 | 3.5 | 16 | 300 | > 5000 | 9 | 12 | – | – | – | –
14 | C[C@H](Nc1cccc2ccccc12)C(=O)Nc1ccc2oc(-c3ccncc3)nc2c1 | 14 | – | – | – | – | > 5000 | 18 | 27 | – | – | – | –
15 | C[C@H](Oc1cccc(Cl)c1Cl)C(=O)Nc1ccc2oc(-c3nccs3)nc2c1 | 17 | 2200 | 30 | 7 | 300 | > 5000 | – | – | – | – | – | –
16 | CC(Oc1ccccc1Cl)C(=O)Nc1ccc2oc(-c3ccncc3)nc2c1 (stereo not drawn) | 19 | 3000 | 50 | 3 | 900 | > 5000 | – | – | > 50000 | > 50000 | 12500 | > 50000
17 | CC(Oc1cccc2ccccc12)C(=O)Nc1ccc2oc(-c3ncccn3)nc2c1 (stereo not drawn) | > 5000 | – | – | – | – | > 5000 | – | – | – | – | – | –
18 | C[C@H](Oc1cccc2ccccc12)C(=O)Nc1ccc2oc(-c3ccc[nH]3)nc2c1 | 26 | 1700 | 50 | 1.7 | 1000 | > 5000 | – | – | – | – | – | –
19 | C[C@@H](Oc1cccc2ccccc12)C(=O)Nc1ccc2oc(-c3ccncc3)nc2c1 | 400 | – | 380 | – | – | > 5000 | – | – | – | – | – | –
